Hits are enriched below; roughly 2.3% of the tested compounds scored in any of these assays.
Mcl1-Bid inh: Mcl-1/Bid interaction inhibition. AID 1021. TR-FRET Mcl-1/Bid-Dy647 peptide binding, 1536-well. 220,000 compounds, 0.97% hits. inhibition, % at 21.7 µM;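 active = compounds that cut the binding signal by more than half at the single screening dose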;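 note: His-tagged Mcl-1 with europium anti-His antibody binding Bid BH3 peptide; 0% = Mcl-1 plus peptide wells and 100% = peptide-only wells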
Mcl1 Noxa PPI: disrupts binding of human Mcl-1 to Noxa peptide | Q07820 | TR-FRET Mcl-1/Noxa peptide binding, 2 h | inhibition, % at 21.7 µM | 220,000 compounds, 1.5% hits;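 active = compounds that cut the protein-peptide binding signal by more than 50% relative to plate controls in a single-dose test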;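 note: His-tagged Mcl-1 with rhodamine Noxa BH3 peptide and terbium anti-His antibody; 0% = Mcl-1 plus Noxa peptide wells and 100% = peptide-only wells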
Bim-Mcl-1: disrupts Bim peptide binding to human Mcl-1 | Q07820 | Bead-based flow cytometry, Bim peptide-Mcl-1 binding | inhibition, % at 10 µM | 190,000 compounds, 0.1% hits | AID 1009; in the data active = inhibition above about 40%;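 note: 0% = no compound tracer wells and 100% = peptide blocker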
MCL1 BIM primary: inhibitors of human MCL1 binding to BIM-BH3 peptide; inhibition, % at 10.9 µM; GST-MCL1 / FITC-Bim-BH3 fluorescence polarization; 320,000 compounds, 0.68% hits;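 active = inhibition above the mean inhibition of all tested compounds plus 3 SD, set per campaign, cut at about 40% in these data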;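 note: 0% = DMSO wells and 100% = unlabeled Bim-BH3 peptide control; higher means more loss of mP so more displacement of Bim peptide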
DSG3 Ab inh: blocks pemphigus antibody binding to human desmoglein-3; P32926; DSG3-coupled beads, scFv-anti-DSG3-GFP binding, flow cytometry; active compounds read low; binding (percent of control), % at 10 µM; AID 588358; 310,000 compounds, 0.48% hits;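 active = binding more than 3 SD below its plate's average and above zero; inconclusive = below that plate limit but binding exactly zero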;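 note: hits lower antibody fragment binding to DSG3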
T cell modulator: T cell immune modulators affecting CD8 T cell-vesicle binding; 2C CD8+ T cell-vesicle binding, flow cytometry; active compounds read low; response (vesicle binding), % at 7 µM; 330,000 compounds, 0.068% hits; AID 2052;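 active = response, share of CD8 T cells binding vesicles, and their 90th percentile fluorescence all below set limits, cut at about 80% in these data, passing the limit was not always enough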;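 note: values below 100% mean blocked vesicle binding to the CD8+ T cells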
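System: murine 2C transgenic CD8+ T lymphocytes; also added: QL9-loaded Drosophila micro-vesicles; times: binding 1.5 h at 37 °C; measured by: flow cytometry, PE anti-B7-1 (FL2) versus Alexa647 anti-CD8 (FL8), PFA-fixed; control set: Peptide-free naked vesicles (low) and QL9 vesicles with 0.7% DMSO vehicle (high)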
* marks the source's active call; other numbers are inactive results; i = inactive; ? = inconclusive; . = not tested or not shown.

SMILES	Mcl1-Bid inh	Mcl1 Noxa PPI	Bim-Mcl-1	MCL1 BIM primary	DSG3 Ab inh	T cell modulator
Cc1ccc(/C=N/NC(=O)CSCc2ccc(Cl)cc2)cc1	-19.1	17.6	-5.0	5.0	97.8	81.6
CC[C@]12CCCN3CCc4c(n(c5ccccc45)C(=O)C1)[C@@H]32	.	.	.	2.1	107.2	42.4
CCc1nnc(NS(=O)(=O)c2ccc(NC(=S)NC(=O)/C=C/c3ccc(F)cc3)cc2)s1	-30.7	61.2*	-5.0	12.0	92.5	233.9
C[C@H]1COC(=O)[C@@H](Cc2ccc(F)cc2)CC/C=C/C[C@@H](CC(=O)N(CCO)Cc2ccccc2)C(=O)N1	.	.	.	.	80.1*	546.2
CCC1c2ccc(C)n2CCN1C(=O)Nc1ccccc1C(=O)OC (stereo not given)	-36.6	11.4	-5.0	43.7*	118.5	340.0
O=C(Nc1nnc2n1CCS2)c1ccc(Br)o1	.	.	.	-1.9	94.4	484.2
Cc1ccc([C@@H]2CC=C(C(=O)O)[C@H](c3ccc(Cl)cc3)N2S(=O)(=O)c2ccccc2C)cc1	.	.	.	.	108.5	100.2
CSc1ccccc1NC(=O)CN(C)CC(=O)Nc1ccc(N2CCOCC2)cc1	-23.2	3.4	48.0*	4.9	102.3	377.6
COc1ccc(-c2ccc3c(n2)sc2c(=O)[nH]c(=O)[nH]c23)cc1OC	-7.2	84.2*	-3.0	.	.	.
CCN(CC)CCNC(=O)C(Cl)=C1C(Cl)=C(Cl)C(Cl)=C1Cl	.	.	.	.	120.5	.
CCOc1ccc(-c2csc(/C(C#N)=C\c3ccc(O)c([N+](=O)[O-])c3)n2)cc1	-23.1	56.0*	-3.0	-1.9	119.0	161.5
O=C(O)CCCC(=O)Nc1ccc(Oc2ncnc3cc(Cl)ccc23)nc1	-11.8	23.4	.	-1.8	113.5	182.2
O=C(O)Cn1cnc2c(=S)nc[nH]c21	98.8*	8.8	.	-3.1	88.9	255.3
Nc1c(C(=O)c2ccccc2)oc2ccc([N+](=O)[O-])cc12	-68.9	1.8	.	-4.1	59.5*	102.4
CCOC(=O)N1CCC(N2CCCC(CO)(Cc3cccc(Cl)c3)C2)CC1 (stereo not given)	-16.2	5.1	-2.0	-3.2	155.0	208.0
O=C(NCCc1ccc(F)cc1)C1CCC(=O)N(CC2CCCCC2)C1 (stereo not given)	.	.	.	.	99.9	.
COc1ccc(C2CC(=O)C3=C(C2)Nc2ccccc2NC3c2coc3ccccc3c2=O)cc1OC (stereo not given)	-43.2	10.1	42.0*	-7.9	130.9	417.2
CCCCS(=O)(=O)N1CCN(S(=O)(=O)c2ccc(Cl)s2)CC1	.	.	.	9.6	109.8	514.1
COc1ccc(C(=O)OCC(=O)c2ccco2)cc1[N+](=O)[O-]	.	.	.	.	106.0	.
Cc1cccc(NC(=O)COC(=O)c2cccc3c2C(=O)c2ccccc2C3=O)c1C	-7.6	4.8	1.0	8.4	96.5	264.3
CCC(CC)C(=O)Nc1cccc(S(=O)(=O)c2cccc(NC(=O)C(CC)CC)c2)c1	-14.9	2.4	44.0*	-2.1	-13.1*	186.4
CCCN1C(C)C(C(=O)OCC)=CN(Cc2cccc(I)c2)S1(=O)=O (stereo not given)	.	.	.	.	92.1	.
CNc1ccc(Br)cc(C(=O)/C=C/c2ccc(Cl)cc2Cl)c1=O	12.8	91.9*	2.0	-44.1	88.8	316.2
O=C(COC(=O)c1ccccc1Oc1ccccc1)NCc1ccco1	-26.2	52.1*	-3.0	9.2	95.0	328.7
COC(=O)c1ccc2nc(Nc3nc4c(F)cc(F)cc4s3)sc2c1	63.6*	80.8*	-3.0	0.2	.	305.7
SMILES	Mcl1-Bid inh	Mcl1 Noxa PPI	Bim-Mcl-1	MCL1 BIM primary	DSG3 Ab inh	T cell modulator
O/N=C/c1cc(Br)ccc1OCc1ccccc1F	.	.	.	0.2	112.8	186.6
CNC(=O)C(=O)NCCN1CCN(C(=O)c2ccc([N+](=O)[O-])cc2)CC1	90.8*	-11.7	1.0	-4.3	97.8	216.1
Clc1ccc(Cn2cnc3ccccc32)cc1	-12.0	-2.0	1.0	-1.2	100.2	542.5
O=C1C=C(O)c2cccc(O)c2C1=O	-77.7	60.3*	.	12.5	.	150.0
N=c1c(C(=O)NCc2ccccc2)cc2c(=O)n3ccccc3nc2n1Cc1ccco1	-17.1	57.5*	-2.0	-1.4	78.7	112.4
Cc1ccc(C(=Cc2ccc([N+](=O)[O-])cc2)C(=O)O)cc1	.	.	.	.	104.5	.
COc1cc(/C=N/NC(=O)c2cc(-c3ccc4c(c3)OCO4)n[nH]2)ccc1O	1.0	54.9*	9.0	16.2	97.0	161.0

Assay outcomes as filed in PubChem.
